Test results from ChEMBL document CHEMBL4837234, “"Clicking" fragment leads to novel dual-binding cholinesterase inhibitors” (Bioorg Med Chem, 2021).
Activity calls are given as the source filed them. The rule behind the calls is not given here.

Tests used:
Cholinesterase [1] = target: T1, Cholinesterase (Homo sapiens, UniProt P06276); assay: Inhibition of human serum BuChe using butyrylthiocholine iodide as substrate incubated for 25 mins by DTNB reagent based Ellman's method; format: cell-free
Outline: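 Compound (Tween 80/EtOH stock, final dilutions in pH 8.0 phosphate buffer) preincubated with enzyme 30 min at room temperature, then substrate 0.5 mM plus DTNB, 25 min, 37 °C; yellow anion read spectrophotometrically. Triplicate, three occasions; IC50 from % activity vs log concentration.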

Acetylcholinesterase [2] = target: T2, Acetylcholinesterase (Homo sapiens, UniProt P22303); assay: Inhibition of human erythrocyte AChE using acetylthiocholine iodide as substrate incubated for 25 mins by DTNB reagent based Ellman's method; format: tissue-based
Cholinesterase [3] = target: T1, Cholinesterase; assay: Mixed type inhibition of human serum BuChe assessed as decrease in Vmax at 89 to 267 nM using varying level of butyrylthiocholine iodide as substrate by Lineweaver-Burk plot analysis; format: cell-free; details: dose 89-267 nM
Outline: (§1)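 hBChE from human plasma diluted 1:125 in 0.1 M Na₃PO₄ pH 7.4. Ellman set-up (30 min room-temperature preincubation, then 37 °C with DTNB 1.2 mM) with substrate 0.25, 0.5, 1 and 2 mM and inhibitor 89 and 267 nM. Vmax and Km from nonlinear regression of substrate–velocity curves; Lineweaver–Burk plots by linear regression.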

Cholinesterase [4] = target: T1, Cholinesterase; assay: Mixed type inhibition of human serum BuChe assessed as increase in Km at 89 to 267 nM using varying level of butyrylthiocholine iodide as substrate by Lineweaver-Burk plot analysis; format: cell-free; details: dose 89-267 nM; outline: as §1
Acetylcholinesterase [5] = target: T2, Acetylcholinesterase; assay: Mixed type inhibition of human erythrocyte AChE assessed as decrease in Vmax at 3.3 to 9.9 nM using varying level of acetylthiocholine iodide as substrate by Lineweaver-Burk plot analysis; format: tissue-based; details: dose 3.3-9.9 nM
Outline: (§2)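 hAChE from human erythrocytes, washed in saline and lysed in 0.1 M Na₃PO₄ pH 7.4 with 0.5% Triton-X, then diluted. Ellman set-up (30 min room-temperature preincubation, then 37 °C with DTNB 1.2 mM) using substrate 0.25, 0.5, 1 and 2 mM and inhibitor 3.3 and 9.9 nM. Vmax and Km by nonlinear regression of substrate–velocity curves; Lineweaver–Burk by linear regression.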

Acetylcholinesterase [6] = target: T2, Acetylcholinesterase; assay: Mixed type inhibition of human erythrocyte AChE assessed as increase in Km at 3.3 to 9.9 nM using varying level of acetylthiocholine iodide as substrate by Lineweaver-Burk plot analysis; format: tissue-based; details: dose 3.3-9.9 nM; outline: as §2

T2 sequence (P22303 whole entry): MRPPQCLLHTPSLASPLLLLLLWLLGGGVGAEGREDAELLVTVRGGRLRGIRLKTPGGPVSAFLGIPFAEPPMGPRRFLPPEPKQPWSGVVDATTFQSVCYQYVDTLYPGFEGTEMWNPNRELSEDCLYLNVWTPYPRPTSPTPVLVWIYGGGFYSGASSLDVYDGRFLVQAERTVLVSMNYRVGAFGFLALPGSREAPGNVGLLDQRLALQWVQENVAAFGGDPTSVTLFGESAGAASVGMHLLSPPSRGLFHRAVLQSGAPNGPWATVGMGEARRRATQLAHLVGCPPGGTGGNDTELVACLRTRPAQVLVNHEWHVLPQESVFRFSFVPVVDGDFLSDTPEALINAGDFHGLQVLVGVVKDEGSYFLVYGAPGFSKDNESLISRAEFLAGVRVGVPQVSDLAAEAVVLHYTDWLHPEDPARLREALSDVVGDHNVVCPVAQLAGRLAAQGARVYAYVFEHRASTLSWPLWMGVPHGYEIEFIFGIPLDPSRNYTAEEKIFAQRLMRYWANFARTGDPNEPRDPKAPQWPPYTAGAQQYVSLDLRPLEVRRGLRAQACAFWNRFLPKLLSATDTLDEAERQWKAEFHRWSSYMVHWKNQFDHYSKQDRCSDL
T1 sequence (P06276 whole entry): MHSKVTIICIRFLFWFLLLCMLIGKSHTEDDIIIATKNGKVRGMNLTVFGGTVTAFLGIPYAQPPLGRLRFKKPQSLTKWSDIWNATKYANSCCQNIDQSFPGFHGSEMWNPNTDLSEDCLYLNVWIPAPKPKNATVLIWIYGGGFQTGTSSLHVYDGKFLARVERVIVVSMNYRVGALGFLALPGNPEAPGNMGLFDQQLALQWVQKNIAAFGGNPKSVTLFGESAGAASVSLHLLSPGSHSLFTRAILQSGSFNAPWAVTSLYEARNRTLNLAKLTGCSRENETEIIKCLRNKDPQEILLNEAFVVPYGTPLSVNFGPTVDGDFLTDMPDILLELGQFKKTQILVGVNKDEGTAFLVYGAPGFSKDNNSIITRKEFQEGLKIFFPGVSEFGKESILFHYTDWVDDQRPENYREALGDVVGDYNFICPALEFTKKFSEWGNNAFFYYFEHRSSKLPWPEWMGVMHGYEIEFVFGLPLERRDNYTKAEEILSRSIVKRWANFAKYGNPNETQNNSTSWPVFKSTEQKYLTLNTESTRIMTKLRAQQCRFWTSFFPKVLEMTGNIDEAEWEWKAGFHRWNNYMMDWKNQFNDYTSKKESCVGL

Row | Compound | IC50 (Cholinesterase [1]) | IC50 (Acetylcholinesterase [2]) | inhibition (Cholinesterase [3]) | inhibition (Cholinesterase [4]) | inhibition (Acetylcholinesterase [5]) | inhibition (Acetylcholinesterase [6])
1 | COc1ccc2[nH]cc(CCNC(=O)Cn3cc(CCCCN4CC[C@@]56C=C[C@H](O)C[C@@H]5Oc5c(OC)ccc(c56)C4)nn3)c2c1 | 0.554 µM | 0.023 µM | – | – | – | –
2 | COc1ccc2[nH]cc(CCNC(=O)Cn3cc(CN4CC[C@@]56C=C[C@H](O)C[C@@H]5Oc5c(OC)ccc(c56)C4)nn3)c2c1 | 8.85 µM | 5.41 µM | – | – | – | –
3 | COc1ccc2c3c1O[C@H]1C[C@@H](O)C=C[C@@]31CCN(CCCCc1cn(CCCC(=O)NCCc3c[nH]c4ccccc34)nn1)C2 | 0.209 µM | 0.12 µM | Active | Active | Active | Active
4 | COc1ccc2[nH]cc(CCNC(=O)Cn3cc(CCCCN(C)CCCC4c5cc(OC)c(OC)cc5CCN4C)nn3)c2c1 (stereo unspecified) | 1.6 µM | 2.2 µM | – | – | – | –
5 | COc1ccc2[nH]cc(CCNC(=O)Cn3cc(CN4CCc5cc(OC)c(OC)cc5C4CCCN4C(=O)c5ccccc5C4=O)nn3)c2c1 (stereo unspecified) | 26.2 µM | 39.9 µM | – | – | – | –
6 | COc1ccc2c3c1O[C@H]1C[C@@H](O)C=C[C@@]31CCN(CCCCc1cn(CCCCC(=O)NCCc3c[nH]c4ccccc34)nn1)C2 | 1.29 µM | 0.031 µM | – | – | – | –
7 | COc1ccc2[nH]cc(CCNC(=O)CCCCn3cc(CN4CC[C@@]56C=C[C@H](O)C[C@@H]5Oc5c(OC)ccc(c56)C4)nn3)c2c1 | 2.02 µM | 1 µM | – | – | – | –
8 | COc1ccc2[nH]c(CCNC(=O)CCCn3cc(CCCCN4CCc5cc(OC)c(OC)cc5C4CCCN4C(=O)c5ccccc5C4=O)nn3)cc2c1 (stereo unspecified) | 4.6 µM | 159 µM | – | – | – | –
9 | COc1ccc2[nH]cc(CCNC(=O)CCCCn3cc(CCCCN4CC[C@@]56C=C[C@H](O)C[C@@H]5Oc5c(OC)ccc(c56)C4)nn3)c2c1 | 0.963 µM | 0.018 µM | – | – | – | –
10 | COc1ccc2[nH]c(CCNC(=O)Cn3cc(CCCCN4CCc5cc(OC)c(OC)cc5C4CCCN4C(=O)c5ccccc5C4=O)nn3)cc2c1 (stereo unspecified) | 57.2 µM | 174 µM | – | – | – | –
11 | COc1ccc2c3c1O[C@H]1C[C@@H](O)C=C[C@@]31CCN(CCCCc1cn(CC(=O)NCCc3c[nH]c4ccccc34)nn1)C2 | 0.907 µM | 0.138 µM | – | – | – | –
